17 molecules from ChEMBL document CHEMBL2016500, “Discovery and evaluation of spirocyclic derivatives as antagonists of the neuropeptide Y5 receptor” (Bioorg Med Chem Lett, 2012) can be followed below.

Active and inactive are the calls of the source. The rule behind the calls is not given here.

The target of series [1] is T1, Neuropeptide Y receptor type 5 (Homo sapiens, UniProt Q15761).
T1 sequence (Q15761 whole entry): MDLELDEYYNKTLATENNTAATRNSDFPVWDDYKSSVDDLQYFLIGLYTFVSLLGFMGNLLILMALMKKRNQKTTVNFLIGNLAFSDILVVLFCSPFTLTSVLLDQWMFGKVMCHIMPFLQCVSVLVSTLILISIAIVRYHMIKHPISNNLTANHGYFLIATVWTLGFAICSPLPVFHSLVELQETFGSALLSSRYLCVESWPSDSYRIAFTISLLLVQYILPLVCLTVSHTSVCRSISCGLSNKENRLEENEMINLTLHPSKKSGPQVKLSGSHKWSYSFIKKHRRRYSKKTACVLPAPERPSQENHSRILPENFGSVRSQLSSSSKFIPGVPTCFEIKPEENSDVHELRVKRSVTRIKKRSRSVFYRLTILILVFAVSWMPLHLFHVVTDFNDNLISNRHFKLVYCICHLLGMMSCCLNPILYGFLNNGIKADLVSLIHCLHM
The series can be described thus: Displacement of [125I]PPY from human recombinant NPYY5 receptor expressed in insect Sf9 membranes. In kind it is cell membranes. Background: Loss of bound radioactivity is the signal in a displacement assay; it reports binding, not function.

Series [2] relates to Liver microsomes. The series can be described thus: Intrinsic clearance in human liver microsomes. In kind it is ADME, Microsome. The method in brief: (§1)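 Metabolic stability in human or rat liver microsome preparations. Total intrinsic clearance scaled from in vitro microsomal half-life, given in […].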
The subject of series [3] is Liver microsomes. Nature of the series: Intrinsic clearance in rat liver microsomes. In kind it is ADME, Microsome. The method in brief:
as §1

Series [4] is described as follows: Half life in rat. The series is classed as ADME, organism-based. The settings on record: in vivo.
Series [5] in a line: Oral bioavailability in rat. In kind it is ADME, organism-based. To be noted: in vivo.
A short description of series [6]: Ratio of unbound fraction in plasma to brain in rat. In kind it is ADME, cell-free. The gist of the method:
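Unbound fraction measured separately in rat plasma and in rat brain; the value is expressed as fu,plasma/fu,brain.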

The subject of the next series is Plasma. The series can be described thus: Unbound fraction in diet-induced obese rat plasma at 5 mg/kg bid. The settings on record: in vivo. In kind it is ADME, organism-based. Further details: dose 5 mg/kg. The method in brief: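 Diet-induced obese rats given 5 mg/kg bid. Unbound drug concentrations measured in plasma and brain.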
Series [7] has as its system Rattus norvegicus. Nature of the series: Antiobesity activity in diet-induced obese rat assessed as decrease in food intake at 5 mg/kg bid. The series is classed as functional. Further details: scale not given: the % may be the effect or the level left. The gist of the method:
(§2)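 Diet-induced obese rats dosed 5 mg/kg bid over a 4-day study. Food intake and body weight followed.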

Series [8] relates to Rattus norvegicus. The series can be described thus: Antiobesity activity in diet-induced obese rat assessed as decrease body weight at 5 mg/kg bid. The series is classed as functional, organism-based. Further details: dose 5 mg/kg. The gist of the method: as §2
Series [9] is described as follows: Ratio of unbound fraction in rat brain at 5 mg/kg bid to Ki for human recombinant NPYY5 receptor expressed in insect Sf9 membranes. In kind it is ADME, organism-based, Membrane. Further details: dose 5 mg/kg. To be noted: in vivo. The gist of the method:
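Unbound drug concentrations were measured in plasma and brain of diet-induced obese rats dosed at 5 mg/kg bid. The ratio is unbound brain concentration divided by Ki.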

Series [10] deals with T2, Neuropeptide Y receptor type 1 (Homo sapiens, UniProt P25929).
T2 sequence (P25929 whole entry): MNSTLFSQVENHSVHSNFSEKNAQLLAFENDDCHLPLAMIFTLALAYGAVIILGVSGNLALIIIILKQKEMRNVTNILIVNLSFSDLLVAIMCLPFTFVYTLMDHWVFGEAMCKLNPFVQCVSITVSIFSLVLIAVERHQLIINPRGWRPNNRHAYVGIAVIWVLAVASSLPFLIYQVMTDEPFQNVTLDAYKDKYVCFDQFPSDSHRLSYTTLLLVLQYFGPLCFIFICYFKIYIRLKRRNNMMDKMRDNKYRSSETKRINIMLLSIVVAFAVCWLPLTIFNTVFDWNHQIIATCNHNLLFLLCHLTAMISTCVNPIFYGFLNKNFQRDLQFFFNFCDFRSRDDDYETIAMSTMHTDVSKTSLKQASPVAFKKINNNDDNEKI
Nature of the series: Binding affinity to human NPYY1.

The subject of another series is Brain. Nature of the series: Unbound concentration in diet-induced obese rat brain at 5 mg/kg bid. The settings on record: in vivo.

Broadly, the Ki is the dissociation constant of the complex between target and ligand, obtained from inhibition or displacement. On to `O=C1O[C@]2(CC[C@@H](N(CC(F)(F)F)C(=O)Nc3cnc(-c4ccccc4)cn3)CC2)Cc2ccccc21`, for which, in series [1], the Ki was 2330 nM. Also, the CLint with Liver microsomes [2] was less than 7 mL/min/kg.
As for `O=C(Nc1ccn(-c2ccccc2F)n1)NC1CCC2(CC1)OC(=O)c1ccncc12` (mixture of isomers), the inhibition constant (Ki) in series [1] turned out to be 849 nM.
For the molecule `CN(C(=O)Nc1ccn(-c2ccccc2F)n1)[C@H]1CC[C@]2(CC1)OCc1ccccc12`, in series [1], the inhibitory constant (Ki) was 10 nM. The CLint in the series on Liver microsomes [2] is 67 mL/min/kg; in the series on Liver microsomes [3] it was more than 1120 mL/min/kg.
`CN(C(=O)Nc1ccn(-c2ccccc2F)n1)[C@H]1CC[C@@]2(CC1)Cc1cnccc1C(=O)O2`: in series [1], the Ki was 188 nM.
As to `CN(C(=O)Nc1cnc(-c2ccccc2)cn1)[C@H]1CC[C@@]2(CC1)OC(=O)c1ccncc12`, the inhibition constant Ki in [1] was determined as 0.9 nM. Besides, the figures for the CLint with Liver microsomes [2] and in the series on Liver microsomes [3] were less than 7 mL/min/kg and 12 mL/min/kg, respectively.
For the molecule `CN(C(=O)Nc1ccn(-c2ccccc2F)n1)[C@H]1CC[C@@]2(CC1)Cc1ccccc1C(=O)O2`, in series [1], the Ki was 2.4 nM. Moreover, the CLint worked out at 28 mL/min/kg in the series with Liver microsomes [2] and 290 mL/min/kg in the series with Liver microsomes [3].
`O=C(CC1CCC2(CC1)Cc1ccccc1C(=O)O2)Nc1cnc(-c2ccccc2)cn1` (mixture of isomers): the inhibition constant (Ki) in series [1] was determined as 301 nM.
In the case of `CN(C(=O)Nc1cnc(-c2ccccc2)cn1)[C@H]1CC[C@@]2(CC1)Cc1cnccc1C(=O)O2`, in series [1], the Ki is 82 nM. In addition, the CLint is less than 26 mL/min/kg in the series with Liver microsomes [2] and 86 mL/min/kg in the series with Liver microsomes [3].
Taken in the same sequence, the figures for `CN(C(=O)Nc1ccn(-c2ccccc2F)n1)[C@H]1CC[C@]2(CC1)COc1ccccc12` were 8 nM, 68 mL/min/kg and more than 1120 mL/min/kg.
As to `CN(C(=O)Nc1ccn(-c2ccccc2F)n1)[C@H]1CC[C@@]2(CC1)OC(=O)c1ccccc12`, the Ki in series [1] worked out at 22 nM.
In the case of `CN(C(=O)Nc1ccn(-c2ccccc2F)n1)[C@H]1CC[C@]2(CC1)OC(=O)c1ccccc12`, the inhibition constant Ki in series [1] turned out to be 0.7 nM. For the same molecule, the results for the CLint in the series with Liver microsomes [2] and in the series on Liver microsomes [3] were 24 mL/min/kg and 165 mL/min/kg, respectively.
What is called half-life is how long it takes for the measured level to halve. By bioavailability is commonly meant the share of a dose that reaches the circulation, judged against a reference dose that is usually intravenous. Regarding `CN(C(=O)Nc1cnc(-c2ccccc2)cn1)[C@H]1CC[C@]2(CC1)OC(=O)c1ccncc12`, the Ki in [1] was 1 nM; in series [10], more than 10000 nM. Further, the CLint in the series with Liver microsomes [2] is less than 6 mL/min/kg; in the series on Liver microsomes [3], less than 25 mL/min/kg. The molecule further had a half-life in [4] of 2 h. In [5], this molecule came in with a bioavailability of 80%. The Ratio in series [6] amounted to 3.3; in series [9] it was 25. For the same molecule, the “Cp(f)” value in the series with Plasma worked out at 67 nM. The Activity in the series with Rattus norvegicus [7] is on record as less than 10%. The outcome in the series on Rattus norvegicus [8] was inactive. In addition, the Concentration in the series with Brain came out at 27 nM.
As for `O=C1O[C@]2(CC[C@H](C(=O)Nc3ccn(-c4ccccc4F)n3)CC2)c2cnccc21`, in the series with Rattus norvegicus [8], the result was Active.
`CCN(C(=O)Nc1cnc(-c2ccccc2)cn1)[C@H]1CC[C@@]2(CC1)Cc1ccccc1C(=O)O2`: the Ki in series [1] came to 11 nM.
As for `CN(C(=O)Nc1ccn(-c2ccccc2F)n1)[C@H]1CC[C@]2(CC1)OC(=O)c1ccncc12`, the Ki in series [1] stood at 0.8 nM. Further, the results for the CLint in the series with Liver microsomes [2] and in the series with Liver microsomes [3] were less than 7 mL/min/kg and 28 mL/min/kg, respectively.
The like results for `CN(C(=O)Nc1cnc(-c2ccccc2)cn1)[C@H]1CC[C@@]2(CC1)Cc1ccccc1C(=O)O2` were, in that order, 4.6 nM, 59 mL/min/kg and 333 mL/min/kg.
Take `CC(C)(C)S(=O)(=O)N[C@H]1CC[C@H](C(=O)Nc2ccc(C(F)(F)F)cn2)CC1`: in series [1], the Ki is 5 nM.
